In ChEMBL document CHEMBL3797149, “1-Sulfonyl-6-Piperazinyl-7-Azaindoles as potent and pseudo-selective 5-HT6 receptor antagonists” (Bioorg Med Chem Lett, 2016):
Calls of active or inactive are those of the source. The calls are words filed in the database; no cut-off is given here.

Key:
Mus musculus [1] = experiment: Procognitive effect in CD1 mouse assessed as reversal of scopolamine-induced amnesia by measuring time spent in open arm in acquisition phase at 0.3 to 10 mg/kg, sc pretreated for 10 mins followed by scopolamine injection measured after 30 mins by elevated […] maze test; assay type: functional, organism-based
Procedure, shortened: (§1)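 Elevated plus maze in mice. Test article is given subcutaneously, then scopolamine 10 min later. In the acquisition phase (T1), open-arm time % ([open/(open+enclosed)]×100) and transfer latency to the enclosed arm are recorded. Retention phase (T2) follows 24 h later. n = 13–15 per group; data shown as mean ± SEM and median.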

Mus musculus [2] = experiment: Procognitive effect in CD1 mouse assessed as reversal of scopolamine-induced amnesia by measuring time spent in open arm in retention phase at 0.3 to 10 mg/kg, sc pretreated for 10 mins followed by scopolamine injection measured after 24 hrs by elevated […] maze test; assay type: functional, organism-based; procedure, shortened: as §1
CHO = experiment: Selectivity ratio of Ki for human dopamine D2S receptor expressed in CHO cell membrane to Ki for human 5HT6 receptor in HEK293 cell membrane; assay type: cell-based
Procedure, shortened: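 Ki values come from in-house competition binding: [3H]-LSD displacement at 5-HT6 and [3H]-NMSP displacement at D2. Compounds were tested at eight concentrations from 5×10^-6 to 5×10^-13 M in triplicate. The ratio is D2 Ki divided by 5-HT6 Ki.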

[3] = target: T1, 5-hydroxytryptamine receptor 6 (Homo sapiens, UniProt P50406); experiment: Displacement of [3H]LSD from human 5HT6 receptor in HEK293 cell membrane incubated for 1 hr by scintillation counting method; assay type: cell membranes
Procedure, shortened: (§2)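 Competition binding: [3H]-LSD displacement for 5-HT6 and [3H]-NMSP displacement for D2. Eight compound concentrations, 5 × 10^-6 to 5 × 10^-13 M, each tested in triplicate. Affinity is reported as Ki.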

D(2) dopamine receptor [4] = target: T2, D(2) dopamine receptor (Homo sapiens, UniProt P14416); experiment: Displacement of [3H]NMSP from human dopamine D2S receptor expressed in CHO cell membrane incubated for 1 hr by scintillation counting method; assay type: cell membranes; procedure, shortened: as §2
[5] = Kinetic solubility in sorensen buffer at pH 7.4 incubated for 1 hr by UV-Visible spectrophotometry; assay type: physicochemical; conditions: read-out: Kinetic_solubility
[6] = target: 5-hydroxytryptamine receptor 1B (Rattus norvegicus) (UniProt P28564); experiment: Displacement of [125I]CYP from 5HT1B receptor in rat cerebral cortex at 1 uM incubated for 120 mins by scintillation counting method relative to control; assay type: tissue-based
Procedure, shortened: (§3)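 Tested at a single concentration in a contract panel of 106 neurotransmitter receptors, transporters and ion channels. Read-out is percent radioligand displacement.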

[7] = Passive permeability of compound after 4 hrs by sink-PAMPA assay; assay type: ADME; conditions: read-out: permeability
D(2) dopamine receptor [8] = target: T2, D(2) dopamine receptor; experiment: Displacement of [3H]methyl-spiperone from human recombinant dopamine D2S receptor expressed in HEK293 cells at 1 uM incubated for 60 mins by scintillation counting method relative to control; assay type: cell-based
Procedure, shortened: (§4)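 Single-point screen at 1 µM (final) within a 106-target panel of neurotransmitter receptors, transporters and ion channels. Read-out is % radioligand displacement.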

Cytochrome P450 3A4 = Cytochrome P450 3A4 (Homo sapiens, UniProt P08684); experiment: Inhibition of human recombinant CYP3A4 using 7-benzyloxy-trifluoromethylcoumarin as substrate incubated for 30 mins by fluorescence analysis in presence of NADPH; assay type: ADME
[9] = target: T1, 5-hydroxytryptamine receptor 6; experiment: Displacement of [3H]LSD from human recombinant 5HT6 receptor expressed in CHO cells at 1 uM incubated for 120 mins by scintillation counting method relative to control; assay type: cell-based; procedure, shortened: as §4
[10] = target: D(3) dopamine receptor (Homo sapiens) (UniProt P35462); experiment: Displacement of [3H]methyl-spiperone from human recombinant dopamine D3 receptor expressed in CHO cells at 1 uM incubated for 60 mins by scintillation counting method relative to control; assay type: cell-based; procedure, shortened: as §3
Cytochrome P450 2D6 = Cytochrome P450 2D6 (Homo sapiens, UniProt P10635); experiment: Inhibition of human recombinant CYP2D6 using AMMC as substrate incubated for 45 mins by fluorescence analysis in presence of NADPH; assay type: ADME
Cytochrome P450 2D6, sequence (P10635 whole entry): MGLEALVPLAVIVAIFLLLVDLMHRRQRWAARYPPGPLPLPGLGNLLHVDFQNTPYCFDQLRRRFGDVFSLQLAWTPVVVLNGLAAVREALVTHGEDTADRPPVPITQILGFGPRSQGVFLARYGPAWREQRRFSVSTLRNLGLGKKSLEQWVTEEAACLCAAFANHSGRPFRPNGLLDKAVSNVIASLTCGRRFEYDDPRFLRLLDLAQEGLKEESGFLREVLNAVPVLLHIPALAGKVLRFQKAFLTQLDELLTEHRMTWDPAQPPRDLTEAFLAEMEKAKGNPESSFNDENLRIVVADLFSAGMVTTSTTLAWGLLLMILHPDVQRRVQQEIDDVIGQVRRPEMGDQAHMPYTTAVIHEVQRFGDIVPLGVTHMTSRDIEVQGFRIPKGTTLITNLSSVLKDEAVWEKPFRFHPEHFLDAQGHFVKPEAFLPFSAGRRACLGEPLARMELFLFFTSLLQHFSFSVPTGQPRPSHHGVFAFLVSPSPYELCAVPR

T1 sequence (P50406 whole entry): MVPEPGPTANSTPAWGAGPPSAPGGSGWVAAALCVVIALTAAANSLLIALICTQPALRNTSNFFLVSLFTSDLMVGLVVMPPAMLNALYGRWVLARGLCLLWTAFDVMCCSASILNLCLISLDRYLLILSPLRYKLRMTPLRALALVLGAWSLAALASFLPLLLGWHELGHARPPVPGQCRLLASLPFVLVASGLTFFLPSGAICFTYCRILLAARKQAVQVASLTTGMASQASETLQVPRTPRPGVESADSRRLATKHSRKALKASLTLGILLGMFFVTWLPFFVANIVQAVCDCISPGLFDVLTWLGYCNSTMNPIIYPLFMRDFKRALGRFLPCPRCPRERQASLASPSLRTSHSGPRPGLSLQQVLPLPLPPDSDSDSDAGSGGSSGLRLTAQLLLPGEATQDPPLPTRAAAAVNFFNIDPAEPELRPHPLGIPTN
T2 sequence (P14416 whole entry): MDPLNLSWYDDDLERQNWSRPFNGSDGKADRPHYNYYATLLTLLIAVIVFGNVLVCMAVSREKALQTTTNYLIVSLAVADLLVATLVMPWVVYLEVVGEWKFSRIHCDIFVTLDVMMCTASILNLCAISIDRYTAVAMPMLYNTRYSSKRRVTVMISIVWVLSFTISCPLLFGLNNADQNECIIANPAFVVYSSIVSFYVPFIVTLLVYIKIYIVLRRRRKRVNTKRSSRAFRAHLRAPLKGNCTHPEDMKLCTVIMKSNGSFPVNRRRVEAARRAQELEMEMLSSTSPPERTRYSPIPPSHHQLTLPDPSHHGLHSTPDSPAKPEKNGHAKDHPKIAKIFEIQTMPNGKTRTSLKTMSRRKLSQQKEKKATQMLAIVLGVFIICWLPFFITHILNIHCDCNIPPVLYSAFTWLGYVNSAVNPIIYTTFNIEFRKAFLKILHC
D(3) dopamine receptor (Homo sapiens), sequence (P35462 whole entry): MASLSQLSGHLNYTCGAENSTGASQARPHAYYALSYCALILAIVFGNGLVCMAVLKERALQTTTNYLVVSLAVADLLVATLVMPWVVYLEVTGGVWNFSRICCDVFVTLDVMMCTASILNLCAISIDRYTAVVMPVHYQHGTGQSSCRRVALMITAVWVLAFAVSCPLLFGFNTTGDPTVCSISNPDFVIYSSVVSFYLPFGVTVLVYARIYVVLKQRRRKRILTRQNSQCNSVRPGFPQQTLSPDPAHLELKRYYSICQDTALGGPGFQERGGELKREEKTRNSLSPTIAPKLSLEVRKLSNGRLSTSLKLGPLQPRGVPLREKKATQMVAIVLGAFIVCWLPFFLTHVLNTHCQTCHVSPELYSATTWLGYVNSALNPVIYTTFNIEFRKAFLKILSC
Cytochrome P450 3A4, sequence (P08684 whole entry): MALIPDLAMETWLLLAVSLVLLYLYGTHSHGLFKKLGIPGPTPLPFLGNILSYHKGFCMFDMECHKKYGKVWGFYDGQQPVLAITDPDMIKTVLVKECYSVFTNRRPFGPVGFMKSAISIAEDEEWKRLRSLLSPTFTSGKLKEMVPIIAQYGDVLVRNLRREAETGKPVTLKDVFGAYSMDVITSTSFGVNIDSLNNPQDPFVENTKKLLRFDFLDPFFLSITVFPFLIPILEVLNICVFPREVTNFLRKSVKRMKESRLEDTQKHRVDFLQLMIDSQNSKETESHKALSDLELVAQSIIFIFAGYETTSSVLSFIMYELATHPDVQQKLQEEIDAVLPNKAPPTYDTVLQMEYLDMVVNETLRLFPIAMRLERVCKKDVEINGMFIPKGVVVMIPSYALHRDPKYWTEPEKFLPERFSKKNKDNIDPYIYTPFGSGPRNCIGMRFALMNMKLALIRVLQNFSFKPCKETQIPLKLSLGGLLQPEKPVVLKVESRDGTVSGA
5-hydroxytryptamine receptor 1B (Rattus norvegicus), sequence (P28564 whole entry): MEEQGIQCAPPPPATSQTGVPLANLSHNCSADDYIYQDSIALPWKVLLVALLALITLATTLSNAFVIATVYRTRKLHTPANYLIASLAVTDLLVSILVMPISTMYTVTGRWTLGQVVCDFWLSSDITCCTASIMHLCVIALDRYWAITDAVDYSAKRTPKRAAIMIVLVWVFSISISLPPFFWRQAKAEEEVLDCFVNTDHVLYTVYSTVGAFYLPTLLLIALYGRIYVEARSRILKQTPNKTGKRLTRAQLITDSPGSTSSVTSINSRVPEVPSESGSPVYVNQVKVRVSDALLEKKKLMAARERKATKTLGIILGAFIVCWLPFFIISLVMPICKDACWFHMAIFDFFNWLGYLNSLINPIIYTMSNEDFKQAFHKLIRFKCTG

Row | Compound | Ki [3] [µM] | Ki (D(2) dopamine receptor [4]) [µM] | Ratio Ki (CHO) | other results
1 | CC(C)CS(=O)(=O)n1ccc2c(-c3ccc(C(F)(F)F)cc3)cc(N3CCN(C)CC3)nc21 |  |  | 80 | Activity (Mus musculus [1]): Active; Activity (Mus musculus [2]): Active
2 | COCCS(=O)(=O)n1ccc2c(-c3ccc(C(F)(F)F)cc3)cc(N3CCN(C)CC3)nc21 | 0.008 | 0.052 | 6 | 
3 | CN1CCN(c2cc(-c3ccc(C(F)(F)F)cc3)c3ccn(S(=O)(=O)C4CCOCC4)c3n2)CC1 | 0.007 | > 2 | > 285 | 
4 | CN1CCN(c2cc(-c3ccc(C(F)(F)F)cc3)c3ccn(S(C)(=O)=O)c3n2)CC1 | 0.054 | 1.23 | 22 | 
5 | CC(C)CS(=O)(=O)n1ccc2c(-c3ccc(C(F)(F)F)cc3)cc(N3CCN(C)CC3)nc21.O=S(=O)(O)O |  |  |  | solubility kinetic at 1 h [5]: 10 µg/mL
6 | CC(C)CS(=O)(=O)n1ccc2c(-c3ccc(C(F)(F)F)cc3)cc(N3CCN(C)CC3)nc21.O=C(O)C(O)C(O)C(=O)O |  |  |  | solubility kinetic at 1 h [5]: 11 µg/mL
7 | CC(C)CS(=O)(=O)n1ccc2c(-c3ccc(C(=O)N(C)C)cc3)cc(N3CCN(C)CC3)nc21 | > 2 | > 2 |  | 
8 | Br.CC(C)CS(=O)(=O)n1ccc2c(-c3ccc(C(F)(F)F)cc3)cc(N3CCN(C)CC3)nc21 |  |  |  | solubility kinetic at 1 h [5]: 65 µg/mL
9 | CN1CCN(c2cc(-c3ccc(C(F)(F)F)cc3)c3ccn(S(=O)(=O)C4CCCCC4)c3n2)CC1 | 0.015 | > 2 | > 133 | 
10 | CC(C)CS(=O)(=O)n1ccc2c(-c3ccc(C(F)(F)F)cc3)cc(N3CCNCC3)nc21 | 0.003 | 1.7 |  | inhibition [6]: 72%; Papp at 4 h [7]: 92 ×10⁻⁶ cm/s; inhibition (D(2) dopamine receptor [8]): 60%; IC50 (Cytochrome P450 3A4): < 1.1 µM; inhibition [9]: 100%; inhibition [10]: 94%; IC50 (Cytochrome P450 2D6): > 10 µM
11 | CC(C)S(=O)(=O)n1ccc2c(-c3ccc(C(F)(F)F)cc3)cc(N3CCN(C)CC3)nc21 | 0.006 | 0.025 | 4 | 
12 | CC(C)CS(=O)(=O)n1ccc2c(-c3ccc(C(F)(F)F)cc3)cc(N3CCN(C)CC3)nc21.O=C(O)CC(O)(CC(=O)O)C(=O)O |  |  |  | solubility kinetic at 1 h [5]: 14 µg/mL
13 | CC(C)CS(=O)(=O)n1ccc2c(-c3ccccc3C(F)(F)F)cc(N3CCN(C)CC3)nc21 | 0.024 | 0.113 | 5 | 
14 | CC(C)CS(=O)(=O)n1ccc2c(-c3ccc(C(F)(F)F)cc3)cc(N3CCN(C)CC3)nc21.Cl |  |  |  | solubility kinetic at 1 h [5]: 14 µg/mL
15 | CC(C)CS(=O)(=O)n1ccc2c(-c3ccc(OCc4ccccc4)cc3)cc(N3CCN(C)CC3)nc21 | 0.29 | 0.086 | 0.3 | 
16 | CC(C)CS(=O)(=O)n1ccc2c(-c3ccc(C(F)(F)F)cc3)cc(N3CCN(C)CC3)nc21.O=C(O)/C=C/C(=O)O |  |  |  | solubility kinetic at 1 h [5]: 20 µg/mL
17 | CC(C)CS(=O)(=O)n1ccc2c(-c3ccc4[nH]ccc4c3)cc(N3CCN(C)CC3)nc21 | 0.005 | 0.382 | 76 | 

Second part, led by results:

Row | Ki [3] [µM] | Ki (D(2) dopamine receptor [4]) [µM] | Compound | Ratio Ki (CHO) | other results
18 | 0.036 | > 2 | CC(C)CS(=O)(=O)n1ccc2c(-c3cccnc3)cc(N3CCN(C)CC3)nc21 | > 55 | 
19 | 0.011 | 0.614 | CCc1ccc(-c2cc(N3CCN(C)CC3)nc3c2ccn3S(=O)(=O)CC(C)C)cc1 | 56 | 
20 | 0.129 | > 2 | Cc1noc(C)c1-c1cc(N2CCN(C)CC2)nc2c1ccn2S(=O)(=O)CC(C)C | > 15 | 
21 | 0.022 | 0.108 | CC(C)CS(=O)(=O)n1ccc2c(-c3ccc(O)cc3)cc(N3CCN(C)CC3)nc21 | 5 | 
22 | 0.002 | 0.022 | COc1ccc(-c2cc(N3CCN(C)CC3)nc3c2ccn3S(=O)(=O)CC(C)C)cc1 | 9 | 
23 | 0.087 | > 2 | CC(C)CS(=O)(=O)n1ccc2c(-c3cnn(C)c3)cc(N3CCN(C)CC3)nc21 | > 23 | 
24 | 0.231 | > 2 | CC(C)CS(=O)(=O)n1ccc2c(-c3ccc(=O)[nH]c3)cc(N3CCN(C)CC3)nc21 | > 8 | 
25 | 0.007 | 0.205 | CC(C)CS(=O)(=O)n1ccc2c(-c3ccc(C#N)cc3)cc(N3CCN(C)CC3)nc21 | 29 | 
26 | 0.016 | 0.547 | CC(C)CS(=O)(=O)n1ccc2c(-c3ccccc3)cc(N3CCN(C)CC3)nc21 | 35 | 
27 | 0.048 | 0.63 | CC(C)CS(=O)(=O)n1ccc2c(-c3cccc(C(F)(F)F)c3)cc(N3CCN(C)CC3)nc21 | 13 | 
28 | 0.012 | 0.64 | Cc1cc(-c2cc(N3CCN(C)CC3)nc3c2ccn3S(=O)(=O)CC(C)C)c(C)s1 | 53 | 
